Compounds with a hit are over-represented: about 2.8% of the library has one in this group of screens.
EP2 modulator = EP2 receptor modulators, cAMP readout, primary screen, cell-based, HTRF cAMP, PGE2 stimulation | AID 940, 2007 | EP2-expressing cells, cAMP HTRF FRET, PGE2 co-stimulation | induction, % at 25 µM | 260,000 compounds, 0.83% hits;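 active means compounds whose cAMP rise, as percent of the full-agonist control response, exceeds 60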;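 further: rat C6 glioma line stably carrying human EP2 under a CMV promoter; the protocol text gives 20 µM as final concentration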
Target sequence (P43116 whole entry, looked up): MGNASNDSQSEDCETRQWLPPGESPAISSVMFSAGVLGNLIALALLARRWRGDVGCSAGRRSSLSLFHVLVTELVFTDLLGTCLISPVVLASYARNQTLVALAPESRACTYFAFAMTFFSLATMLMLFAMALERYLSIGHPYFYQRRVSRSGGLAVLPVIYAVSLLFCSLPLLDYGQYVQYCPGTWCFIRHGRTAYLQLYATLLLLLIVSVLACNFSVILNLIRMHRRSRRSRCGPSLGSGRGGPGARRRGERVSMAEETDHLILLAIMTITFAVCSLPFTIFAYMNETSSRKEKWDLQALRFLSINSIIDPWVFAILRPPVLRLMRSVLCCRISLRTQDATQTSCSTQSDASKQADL
NPY Y2 blocker = NPY-Y2 receptor antagonists, primary screen, cell-based; Neuropeptide Y receptor type 2 (Homo sapiens), P49146; NPY-Y2 expressing cells, antagonist mode; inhibition, % at 2.7 µM; 140,000 compounds, 0.99% hits; in the data active means inhibition above about 17%
NPY1 pot ag = NPY-Y1 receptor potentiators or agonists, primary screen, cell-based. Neuropeptide Y receptor type 1 (Homo sapiens), P25929. NPY-Y1 expressing cells, potentiator/agonist activation. activation, % at 3.6 µM. 220,000 compounds, 0.37% hits. AID 1304, 2008; in the data active means activation above about 33%, passing the limit was not always enough;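 further: cells stimulated with NPY at EC10 then isoproterenol at EC100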
EP2 antag = human EP2 receptor antagonists, primary screen, TR-FRET cAMP, C6 glioma cells; 260,000 compounds, 0.52% hits; inhibition, % at 25 µM; C6 glioma cells expressing human EP2; cells stimulated with saturating PGE2; Prostaglandin E2 receptor EP2 subtype (Homo sapiens), P43116; AID 1422, 2008;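 active means percent inhibition above 40 after rounding to a whole number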;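 further: rat C6 glioma host cells with rolipram phosphodiesterase inhibitor present; the protocol text gives 20 µM as final concentration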
NPY-Y1 antag = NPY-Y1 receptor antagonists, primary screen, cell-based; HEK293-CNG Y1 cells, membrane potential fluorescence; NPY at EC95, then isoproterenol; 200,000 compounds, 1% hits; AID 1040, 2008; inhibition, % at 3.6 µM;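 active means inhibition above the campaign mean inhibition of all tested compounds plus 3 SD, cut at about 20% in these data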
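Material: HEK293 cells with Y1 receptor plus CNG channel; times: compound incubation 1 h at room temperature, readout 45 min post-stimulation; signal: fluorescence, membrane potential probe; read-out basis: fluorescence ratio normalized to % inhibition between controls; benchmarks: full-block control isoproterenol-only wells, zero-block control NPY plus isoproterenol wells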
NPY2 pot ag = NPY-Y2 potentiators or agonists, primary screen, cell-based | Neuropeptide Y receptor type 2 (Homo sapiens), P49146 | cells expressing NPY-Y2, potentiator/agonist read-out | activation, % at 3.6 µM | 220,000 compounds, 0.45% hits | AID 1359, 2008; in the data active means activation above about 27%;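 further: cells stimulated with NPY near EC25 plus isoproterenol at EC100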
NPY-Y2 pot conf = NPY-Y2 potentiators or agonists, confirmation, cell-based; shares compounds with NPY2 pot ag; cell-based NPY-Y2 potentiator/agonist assay; activation, % at 3.6 µM; 450 compounds, 20% hits; AID 1539, 2009; in the data active means activation above about 33%
NPY-Y1 counter = NPY-Y1 potentiators or agonists, counter-screen for NPY-Y2 potentiator project, cell-based, fluorescence; shares compounds with NPY2 pot ag; Y1 HEK293-CNG cells, membrane potential fluorescence; activation, % at 3.6 µM; 450 compounds, 20% hits; AID 1651, 2009; in the data active means activation above about 45%;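 further: cells stimulated with submaximal NPY then isoproterenol with phosphodiesterase inhibitor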
NPY-Y1 ag 2 = NPY-Y1 direct agonists, selectivity assay for NPY-Y2 potentiator project, cell-based, fluorescence; AID 1702, 2009; shares compounds with NPY2 pot ag; 450 compounds, 37% hits; HEK293 Y1-CNGC, membrane potential fluorescence, agonism; activation, % at 3.6 µM;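 active means activation above the mean of DMSO-only control wells plus 3 SD, cut at about 18% in these data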;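 further: cells stimulated with 1 µM isoproterenol plus the PDE inhibitor Ro 20-1724; Y1 agonists lower the membrane potential dye signal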
CNGC inh = CNGC cAMP sensor activity inhibitors, counter-screen for NPY-Y2 potentiator project, cell-based, HEK293-CNG parental, membrane potential fluorescence; shares compounds with NPY2 pot ag; isoproterenol cAMP; inhibition, % at 3.6 µM; 450 compounds, 32% hits; AID 1703, 2009;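 active means inhibition above the control-well mean plus 3 SD of those wells, cut at about 22% in these data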
NPY-Y2 ag 2 = NPY-Y2 direct agonists, counter-screen for NPY-Y2 potentiator project, cell-based, fluorescence. shares compounds with NPY2 pot ag. HEK293 Y2/CNGC cells, membrane potential fluorescence, agonist mode. activation, % at 3.6 µM. 450 compounds, 56% hits;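 active means activation above the mean of solvent-only control wells plus 3 SD, cut at about 10% in these data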;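 further: cells stimulated by isoproterenol with no NPY added so direct agonism is tested; agonism lowers probe fluorescence through less cAMP and CNG channel opening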
Hits are given with their value; i = inactive; nt = no result shown.

SMILES	EP2 modulator	NPY Y2 blocker	NPY1 pot ag	EP2 antag	NPY-Y1 antag	NPY2 pot ag	NPY-Y2 pot conf	NPY-Y1 counter	NPY-Y1 ag 2	CNGC inh	NPY-Y2 ag 2
Cc1oc(-c2ccccc2)cc1C(=O)Nc1ccccc1	i	i	i	i	i	i	nt	nt	nt	nt	nt
CCN(CC)C(=O)CN1CCCC(c2nc(C)ncc2-c2cc(C)no2)C1 (centres undefined)	i	nt	nt	nt	nt	nt	nt	nt	nt	nt	nt
Cc1cc(N)n2ncc(-c3ccc(Cl)cc3)c2n1	i	i	i	i	i	37	i	52	40	39	44
COC(=O)CN1C(=S)N(c2ccc(Cl)cc2)C(=O)C1CC(=O)Nc1ccc(F)cc1 (centres undefined)	i	i	i	i	i	30.1	i	57.6	43.0	46.4	37.9
CCC(C)(C)NC(=O)C(c1cccn1C)N(C(=O)Cn1nnc2ccccc21)c1ccccc1OC (centres undefined)	i	i	i	i	i	i	nt	nt	nt	nt	nt
CCC(NC(C)C)C(O)c1ccc(O)c(O)c1 (centres undefined)	61	i	i	i	i	65	53	51	67	53	41
S=C1NCN(CCc2ccccc2)CN1	i	nt	i	i	nt	73	i	i	i	i	i
O=C(Cn1c(-c2cscn2)nc2ccccc21)Nc1ccc2ccccc2c1	i	i	i	i	i	29.2	i	i	27.2	31.6	25.2
Cc1ccc(C)c(Nc2nc(N)c3ccccc3n2)c1	i	nt	i	i	i	36	64	82	44	58	55
CC1=NC(=O)C(N=Nc2ccccc2C(=O)O)N1c1ccccc1 (centres undefined)	i	nt	i	i	i	29.9	i	i	i	i	14.5
NC(=O)c1c(-c2ccc(Cl)cc2Cl)csc1NC(=O)Cc1ccccc1	i	i	i	i	i	32	i	i	i	i	i
CC(C)C(=O)c1ccc(O)c(O)c1	i	nt	i	i	nt	i	nt	nt	nt	nt	nt
O=C(Cn1cnc([N+](=O)[O-])c1)Nc1cc(Oc2ccc(Cl)cc2Cl)cc([N+](=O)[O-])c1	i	i	i	i	i	34	35	i	31	40	52
Fc1nc(F)c(F)c(NCCCNc2c(F)c(F)nc(F)c2F)c1F	i	nt	i	i	i	27.6	i	i	24.8	22.5	32.4
Cc1cc(OCc2nnc(SCC(=O)O)n2C)ccc1Cl	i	nt	nt	i	nt	nt	nt	nt	nt	nt	nt
O=c1c2ccccc2[nH]c2ccccc12	i	i	i	i	i	i	nt	nt	nt	nt	nt
Cn1ccnc1C1(O)CCN(CC(=O)Nc2cccc(F)c2)CC1	i	nt	nt	i	nt	nt	nt	nt	nt	nt	nt
CCCSc1nc2sc3c(c2c(=O)n1CC)CCCC3	i	nt	nt	i	nt	nt	nt	nt	nt	nt	nt
O=C(Nc1ccccc1N1CCOCC1)c1ccc2nc[nH]c2c1	i	nt	i	i	i	41	i	i	i	i	i
O=C(Nc1ccc(F)cc1F)N1CCCN(c2ccc([N+](=O)[O-])cn2)CC1	i	nt	i	i	nt	i	nt	nt	nt	nt	nt
O=C(/C=C/c1ccco1)Nc1cccnc1Cl	i	nt	i	i	nt	i	nt	nt	nt	nt	nt

Source: PubChem BioAssay (several laboratories)
